Pf gametocyte – inhibitors of late stage P. falciparum gametocyte viability; P. falciparum stage V gametocytes, ATP luminescence, 24 h; inhibition, % at 10.9 µM; actives 0.065% (n = 150,000);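 active = inhibition above the mean plus 3 SD of compounds within the control limits, set per campaign, cut at about 38% in these data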;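 also: 0% = DMSO wells and 100% = medium only without gametocytes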
NF-kB expr up – compounds increasing NF-kB expression in human neuronal cells; actives 1.6% (n = 190,000); fold change at 12.5 µM; NF-kB reporter expression; active compounds read high; in the data active = fold change above about 3.3
STAT3 act-1 – activators of IL-6 induced STAT3 signaling; activation (% of control), % at 5.6 µM; U3A cells, IL-6 STAT3-luciferase reporter, luminescence; 100% = signal with IL-6 EC80 alone; actives 0.91% (n = 190,000); AID 871;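 active = activation above the screen-wide mean of compound activation plus 3 SD, cut at about 130% in these data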;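 also: 0% = background luminescence of wells with medium and substrate only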
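Material: human U3A cells carrying STAT3-luciferase construct. Measured by: reporter luminescence signal. Timing: compound 1 h, then IL-6 6 h at 37 °C.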
STAT1 act-1 – activators of IFN-gamma induced STAT1 signaling; NIH 3T3 STAT1-luciferase reporter, luminescence; 100% = IFN-gamma alone, no compound; activation (% of control), % at 5.5 µM; AID 932; actives 2.6% (n = 200,000);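 active = activation above the screen-wide mean activation plus 3 SD, cut at about 130% in these data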;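 also: raw ratio to IFN-gamma control signal so 100% means no change and 0% no light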
STAT1 inh – STAT1 signaling inhibition; inhibition, % at 5.5 µM; actives 0.35% (n = 200,000); NIH 3T3 STAT1-luciferase reporter, IFN-gamma, luminescence;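 active = inhibition above a set limit, the mean inhibition across all tested compounds plus 3 SD, cut at about 34% in these data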;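 also: 0% = IFN-gamma with DMSO and 100% = IFN-gamma with 300 µM nifuroxazide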
APP 5'UTR act – activates APP 5'UTR luciferase reporter | SH-SY5Y APP 5'UTR luciferase reporter, luminescence; zero percent = DMSO vehicle wells | activation, % at 2 µM | actives 1% (n = 190,000);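 active = activation above a set limit, based on mean plus 3 SD of controls, cut at about 140% in these data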
STAT3 act-2 – confirmation of STAT3 signaling activators; U3A STAT3-luciferase reporter, IL-6 potentiation, luminescence; U3A cells lack STAT1; 100 means same as IL-6 alone; actives 64% (n = 1,200); potentiation (% of control), % at 5.7 µM; shares compounds with STAT3 act-1;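 active = percent activation of the STAT3 luciferase reporter above a set limit taken from the earlier primary screen, cut at about 130% in these data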;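 also: 0% = background signal of medium plus substrate and 100% = median of IL-6 with DMSO wells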
NFkB act STAT3ct – NF-kappaB activation in STAT3 activator counter-screen; shares compounds with STAT3 act-1; human cells, NF-kappaB reporter activation; actives 11% (n = 1,200); activation (% of control), % at 5.7 µM; in the data active = activation above about 120%;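 also: reporter induced by TNF-alpha stimulation; 100% = median of stimulated DMSO wells and 0% = no signal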
STAT1 act-2 – STAT1 activation in STAT3 activator counter-screen | shares compounds with STAT3 act-1 | NIH 3T3 STAT1-luciferase reporter, IFN-gamma, luminescence | activation (% of control), % at 5.7 µM | actives 13% (n = 1,200);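 active = activation above the solvent-only control well mean plus 3 SD, set per screening run, cut at about 120% in these data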;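 also: 100% = IFN-gamma with DMSO median signal so 100% means no change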
Numbers without * were called inactive; x = no result shown. This is a sample that favours compounds with a hit; in the whole collection about 3.9% have one here.

SMILES | Pf gametocyte | NF-kB expr up | STAT3 act-1 | STAT1 act-1 | STAT1 inh | APP 5'UTR act | STAT3 act-2 | NFkB act STAT3ct | STAT1 act-2
COc1cc(C2C(C#N)=C(N)Oc3cc4c(cc32)OCO4)cc(OC)c1OC (stereo not given) | 3 | 3 | 147* | 90 | 11 | -93 | 118 | 162* | 107
Clc1cc(Br)ccc1OCCOCCN1CCCC1 | -4 | x | x | x | x | x | x | x | x
C=CCn1c(=NC(=O)c2ccc(S(=O)(=O)N3CCc4ccccc4C3)cc2)sc2cc(S(N)(=O)=O)ccc21 | -17 | 0.82 | 131 | 109 | -10 | 2 | x | x | x
CCOC(=O)CNC(=O)c1ccc(SCC)cc1 | 11 | x | x | x | x | x | x | x | x
Nc1nccc(/C=C/c2c(F)cccc2Cl)n1 | 12 | 1.6 | 81 | 122 | -25 | 27 | x | x | x
O=C(O)CCCCCN1C(=O)C(O)=C(C(=O)/C=C/c2ccccc2)C1c1ccccc1[N+](=O)[O-] (stereo not given) | -14 | 0.97 | 140* | 90 | 9 | 12 | 145* | 107 | 94
COc1ccc(CNC(=O)c2noc3c2CCCCC3)cc1 | x | 1.6 | 99 | 106 | -5 | -1 | x | x | x
Cc1ccc(-n2[nH]c(C)c(/C=C3/C=Nc4ccccc43)c2=O)cc1C | 7 | 1.3 | 149* | 99 | 1 | -11 | 138* | 109 | 111
O=C(O)c1ccccc1Nc1ccccc1C(=O)O | x | 1.1 | 100 | 99 | 1 | -2 | x | x | x
COc1ccc(NC(=O)N(C)C[C@H]2Oc3ccc(NC(=O)c4ccncc4)cc3C(=O)N([C@H](C)CO)C[C@@H]2C)cc1 | -11 | x | x | x | x | x | x | x | x
COC(=O)c1sccc1NC(=O)c1cc(C)on1 | x | 1 | 151* | 103 | -3 | 10 | 135* | 104 | 103
NC(=O)CSc1nc2ccccc2c(=O)n1Cc1ccco1 | 16 | 1 | 98 | 98 | 1 | 12 | x | x | x
CCCC(=O)Nc1nc2ccc(NC(=O)c3ccc(Br)o3)cc2s1 | 18 | 0.58 | 91 | 98 | 1 | -7 | x | x | x
O=C(CNC(=O)c1cccs1)OCC(=O)c1ccc([N+](=O)[O-])cc1 | 0 | 1 | 113 | 95 | 4 | 2 | x | x | x
Cc1ccc(CNC(=O)c2cc3c(-c4ccc(Cl)cc4)nn(C)c3s2)o1 | x | 0.78 | 155* | 76 | 26 | 6 | 152* | 110 | 106
CN(C)C(=O)c1ccc(-c2nnc(OCc3nc4ccccc4n3C)c3ccccc23)cc1 | -3 | x | x | x | x | x | x | x | x
COc1cc(C(=O)Nc2nc3ccccc3[nH]2)ccc1OC(F)F | -18 | x | x | x | x | x | x | x | x
CCn1c(/C=C2\C(=O)N(C)c3ccccc32)nc2ccccc2c1=O | x | 0.39 | 137* | 103 | -3 | 3 | 131 | 111 | 109
CCc1ccc2[nH]c(C(=O)Nc3ccc4c(c3)OCO4)cc2c1 | 4 | x | x | x | x | x | x | x | x
CC(C)CC(=O)NC(=S)Nc1nc(-c2ccccc2)cs1 | -3 | 1 | 144* | 106 | -7 | -1 | 140* | 107 | 104
O=C(CN1CCCC1)Nc1ccc(-c2nc3cc(NC(=O)CN4CCCC4)ccc3o2)cc1 | x | 0.89 | 150* | 121 | -22 | 60 | 138* | 130* | 161*
COC(=O)C1=C(NC(=O)c2ccc(Br)cc2)CCS1 | x | 0.95 | 146* | 105 | -6 | -8 | 133* | 108 | 108
O=C(O)c1ccc(/C=N/Nc2ncc(C(F)(F)F)cc2Cl)cc1 | 18 | x | x | x | x | x | x | x | x
c1ccc(Cn2c(SCc3nc4ccccc4s3)nnc2-c2ccco2)cc1 | -6 | 1 | 130 | 100 | 0 | 13 | x | x | x
Cc1ccc2c(c1)nnn2C1CCN(CC(=O)NNC(=O)c2ccco2)CC1 | -4 | 1.2 | 96 | 99 | 1 | -16 | x | x | x
SMILES | Pf gametocyte | NF-kB expr up | STAT3 act-1 | STAT1 act-1 | STAT1 inh | APP 5'UTR act | STAT3 act-2 | NFkB act STAT3ct | STAT1 act-2
CC(C)CC1c2[nH]c3ccccc3c2CCN1C(=O)CCC(=O)N(C)C (stereo not given) | x | 1.1 | 144* | 103 | -5 | 9 | 150* | 107 | 98
CC(C)c1ccc(/C=N/NC(=O)c2ccccn2)cc1 | -1 | x | x | x | x | x | x | x | x
CCOC(=O)N1CCN(C(=O)c2ccc3nc4ccsc4c(=O)n3c2)CC1 | x | 1 | 137* | 104 | -3 | 11 | 134* | 100 | 100
N/C(=N\OC(=O)c1cc(Cl)ccc1Cl)c1cccnc1 | -7 | 2 | 163* | 125 | -27 | 8 | 152* | 121* | 135*
Cc1ccc(S(=O)(=O)/N=C2/C=C(Sc3ncn[nH]3)C(=O)c3ccccc32)cc1 | x | 0.83 | 141* | 87 | 15 | -64 | 132 | 107 | 83
CC1=NC(=O)C(N=Nc2cccc(O)c2)N1c1ccccc1 (stereo not given) | x | 4.2* | 185* | 113 | -14 | 109 | 187* | 105 | 120
Cc1ncoc1C(=O)N1CCc2c([nH]c3ccccc23)C1c1ccccc1F (stereo not given) | -10 | 1.3 | 130 | 91 | 8 | -8 | x | x | x
COc1ccc(Br)cc1C(=O)Nc1ccccc1N1CCCC1 | -2 | x | x | x | x | x | x | x | x
CC(=O)Nc1ccc(NC(=O)CSc2nc3ccccc3o2)cc1 | -7 | 1.5 | 100 | 106 | -7 | 9 | x | x | x
CCc1ccc(N(C(=O)c2csnn2)C(C(=O)NC(C)(C)C)c2ccccn2)cc1 (stereo not given) | 0 | 1.7 | 139* | 120 | -21 | 5 | 135* | 116 | 120
COc1cnn(-c2ccc(C)cc2)c(=O)c1Br | x | 1.8 | 100 | 121 | -24 | 14 | x | x | x
O=C(Nc1ccccn1)c1c(O)c2cccc3c2n(c1=O)CCC3 | x | 1.6 | 157* | 100 | 0 | 10 | 146* | 104 | 99
CC(=O)n1cc(C(C[N+](=O)[O-])SCCN)c2ccccc21 (stereo not given) | x | 1.1 | 141* | 98 | 2 | 4 | 138* | 113 | 98
CCN(CC)C(=O)N1CCc2ccccc21 | -23 | 1.2 | 146* | 96 | 4 | -1 | 151* | 105 | 101
COc1cc2c(cc1OC)CN(C(C)C(=O)N1CCc3ccccc31)CC2 (stereo not given) | x | 0.86 | 106 | 105 | -6 | -2 | x | x | x
CC1=NOC(=O)/C1=C\c1ccc(-c2ccc(Br)cc2)o1 | x | 0.85 | 136* | 121 | -25 | -4 | 118 | 115 | 112
CCn1c(=O)c(C(=O)Nc2ccsc2C(=O)OC)c(O)c2ccccc21 | x | 1.6 | 138* | 99 | 1 | -10 | 151* | 94 | 102
CC(C)n1c(CSCc2ccc(Cl)cc2Cl)n[nH]c1=S | -18 | 1.2 | 97 | 92 | 8 | -2 | x | x | x
O=C(Nc1cc(C(F)(F)F)ccc1N1CCOCC1)C1Cc2ccccc2CN1C(=O)c1ccco1 (stereo not given) | x | 0.73 | 139* | 103 | -3 | -3 | 130 | 104 | 92
CC1CN(C(=O)COC(=O)c2nn(-c3ccccc3)c(=O)c3ccccc23)CC(C)O1 (stereo not given) | -12 | 1.1 | 104 | 91 | 9 | -7 | x | x | x
